This passage reports inhibition results from PubChem BioAssay AID720508 (The Scripps Research Institute Molecular Screening Center, 2013).

The whole screen tested about 370,000 compounds, of which about 500 (0.14%) were called active. The full list was thinned out, with actives kept by preference. Unmarked numbers belong to inactive results.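 The calls were made as follows: active = inhibition above the mean of compounds falling within the control limits plus 3 SD of them (cut at about 14% in these data); inactive = the rest.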

Fibrinogen beta chain (Homo sapiens), sequence (P02675 whole entry, looked up): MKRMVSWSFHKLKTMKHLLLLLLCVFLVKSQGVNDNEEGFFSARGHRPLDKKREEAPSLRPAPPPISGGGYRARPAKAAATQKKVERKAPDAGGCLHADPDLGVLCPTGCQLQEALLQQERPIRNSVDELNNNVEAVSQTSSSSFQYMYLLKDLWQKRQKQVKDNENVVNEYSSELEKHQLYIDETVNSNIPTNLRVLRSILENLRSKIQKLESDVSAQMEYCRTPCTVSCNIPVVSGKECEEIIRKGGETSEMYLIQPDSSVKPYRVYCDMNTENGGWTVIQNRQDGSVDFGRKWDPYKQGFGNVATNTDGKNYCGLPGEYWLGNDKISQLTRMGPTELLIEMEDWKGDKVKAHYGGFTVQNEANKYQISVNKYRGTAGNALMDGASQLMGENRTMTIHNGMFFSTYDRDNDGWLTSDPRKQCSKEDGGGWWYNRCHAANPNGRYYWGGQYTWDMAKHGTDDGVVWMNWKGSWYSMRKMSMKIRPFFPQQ

The experiment concerns the target Fibrinogen beta chain (Homo sapiens) (UniProt P02675). In words: small molecules displacing Tn7 from DD(E) complex – biochemical, fluorescence polarization, human fibrin, Tn7 probe, primary screen (AID 720508).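 Also: 0% = plate median of compound wells and 100% = 10 µM Aha-Tn7 peptide.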 The settings on record: FP displacement of FITC-Tn7 peptide from fibrin DD(E); at 8.3 µM; hits give high values; 0% = median of compound wells per plate. The procedure, abridged: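 Test system: human clot-derived fibrin DD(E) complex / Quantity: 2 µM final DD(E) protein / Incubation: 10 min plus 3 h, room temperature / Measured by: fluorescence polarization / Benchmarks: high control of 10 µM Aha-Tn7 peptide / Replicates: singlicate testing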
Background: Polarisation of emitted light reports the rotation of a fluorescent probe.
As to `C=CCn1c(COc2ccc(F)cc2)nnc1SCC(=O)Nc1cccc(S(N)(=O)=O)c1`, the inhibition was 2.08%.

With `CCC(c1ccc(NC(=O)OC(C)(C)C)cc1)c1cc(OC)cc(OC)c1` (stereo unspecified), the inhibition was -0.44%.

Turning to `O=C(NCc1cccnc1)Nc1ccccc1F`, the inhibition is -2.21%.

Turning to `O=C(CCNS(=O)(=O)c1cccs1)N1CCN(c2ccc(F)cc2)CC1`, the inhibition is 3.48%.

As to `O=c1o[nH]c(-c2ccccc2)c1N=Nc1c(F)cccc1Cl`, the inhibition is 1.8%.

`c1cc(-c2nn[nH]n2)ccc1CN1CCCCC1`: the inhibition is 14.4% (active).

For `COC(=O)[C@H](C(C)C)N1CCc2nnn(Cc3ccc(C)cc3)c2-c2ccccc2S1(=O)=O`, the inhibition was 5.12%.

Consider `NC(=O)c1cc(S(=O)(=O)N2CCCC2)ccc1OCc1ccc(F)cc1`, for which the inhibition was 0.91%.

Consider `CC(=O)c1cc(-c2ccccc2)n(CCC(=O)NC2CCCCCC2)c1C`, for which the inhibition is -2.95%.

Turning to `COc1cc(C(=S)NC2CCCCC2)ccc1O`, the inhibition is 2.78%.

In the case of `Nc1nc(Br)c2ccccc2c1-c1ccc(F)cc1`, the inhibition is -1.53%.

On to `CCOC(=O)C1(S(=O)(=O)c2ccc(Cl)cc2)CCN(Cc2ccccc2)CC1`, for which the inhibition is 7.42%.

For the compound `Cc1cc2occ(CC(=O)NNC(=O)c3ccccc3F)c2cc1C`, the inhibition is -1.71%.

With `COc1cc(C(=O)NN(CCC#N)C2=NS(=O)(=O)c3ccccc32)cc(OC)c1OC`, the inhibition is -4.12%.

Consider `O=C(CSc1nnc(-c2ccccn2)n1-c1ccc(Cl)cc1)Nc1ccccc1-c1ccccc1`, for which the inhibition is 14% (active).

In the case of `C=CCOc1c2ccc(C(=O)N(CC)c3ccc(OC)cc3)cc2nn1C`, the inhibition was 1.93%.

Consider `CCOC(=O)C=Cc1ccc(C(=O)OCC)[nH]1`, for which the inhibition is -0.66%.

As to `CC(C)CCN1CCN=C1N(C)C`, the inhibition was -8.21%.

As for `Oc1ccccc1-c1cc(-c2ccc(Cl)cc2)n[nH]1`, the inhibition was -0.94%.

On to `CC(C)[C@@H](C(=O)OCC(=O)c1ccc2c(c1)NC(=O)CO2)N1C(=O)c2ccccc2C1=O`, for which the inhibition is -6.7%.

Take `Cc1ccc(-n2c(SCC(=O)Nc3cccc4ccccc34)nnc2-c2ccccn2)cc1`: the inhibition is 1.64%.

For the compound `Cc1cc(Nc2cccc(F)c2)n2ncnc2n1`, the inhibition was -2.61%.

As to `CCC1CCCCN1C(=S)Nc1ccc(SC(F)F)cc1` (stereo unspecified), the inhibition was 5.34%.

For the compound `CCC(C)[C@H](NC(=O)N1c2ccccc2NC(=O)[C@@H]1C(C)C)C(=O)N[C@@H](Cc1ccccc1)C(=O)O` (stereo partly specified), the inhibition is -4.14%.

Turning to `Cc1nn(C)cc1N1C(=O)c2cccc3c(N)ccc(c23)C1=O`, the inhibition was 28.7% (active).

In the case of `CC1(C)CC(=O)C(C2c3ccccc3S(=O)(=O)c3ccccc32)C(=O)C1`, the inhibition is 2.44%.

What is called inhibition is the relative decrease from the control value, in per cent.
